Experimental findings from ChEMBL document CHEMBL1806434, “Acyclic nucleoside phosphonates with a branched 2-(2-phosphonoethoxy)ethyl chain: efficient synthesis and antiviral activity” (Bioorg Med Chem, 2011) are described below.

Active and inactive are the calls of the source. The calls are words filed in the database; no cut-off is given here. Some results are limits rather than exact numbers.

Series [1] concerns Punta Toro virus. Description: Antiviral activity against Punta Toro virus assessed as reduction of virus induced cytopathicity by cell based assay. In kind it is functional, organism-based. A digest of the protocol:
(§1)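 Confluent cell monolayers in 96-well plates (HEL, Vero, HeLa, CRFK or MDCK; the cell type per virus is not specified) infected with 100 CCID50 virus or 20 PFU and incubated with serial compound dilutions. Cytopathicity scored once it was complete in untreated infected controls.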

The nature of series [2]: Cytotoxicity against human HEL cells assessed as alteration of cell morphology after 3 days by microscopic analysis. In kind it is cell-based. A digest of the protocol:
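MCC taken as the lowest compound concentration producing microscopically detectable alteration of HEL fibroblast morphology.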

The subject of series [3] is Human betaherpesvirus 5. Description: Antiviral activity against Human cytomegalovirus Davis assessed as reduction of virus induced cytopathicity by cell based assay. In kind it is functional, organism-based. The conditions noted are these: for EC50: Human betaherpesvirus 5, Davis. A digest of the protocol: (§2)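 Confluent cell monolayers infected with 100 CCID50 virus, or 20 PFU for plaque assays, then incubated with serial compound dilutions. Host cells listed for the non-HIV panel are HEL fibroblasts, Vero, HeLa, CRFK or MDCK. Cytopathicity is scored, or plaques counted for VZV, once infected untreated controls reach full CPE.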

The subject of series [4] is Coxsackievirus B4. Put plainly: Antiviral activity against Coxsackievirus B4 assessed as reduction of virus induced cytopathicity by cell based assay. Format: functional, organism-based. An outline of the steps:
as §1

The subject of series [5] is Respiratory syncytial virus. Description: Antiviral activity against Respiratory syncytial virus Long assessed as reduction of virus induced cytopathicity by cell based assay. Format: functional, organism-based. A digest of the protocol:
as §1

The test system of series [6] is Human respirovirus 3. Put plainly: Antiviral activity against Human parainfluenza virus 3 assessed as reduction of virus induced cytopathicity by cell based assay. Format: functional, organism-based. An outline of the steps:
as §1

Series [7] concerns Human alphaherpesvirus 3. Description: Antiviral activity against thymidine kinase-deficient Varicella-zoster virus 07/1 assessed as reduction of virus induced cytopathicity by cell based assay. Format: functional, organism-based. The conditions noted are these: for EC50: Human alphaherpesvirus 3, 07/1. An outline of the steps:
as §2

The test system of series [8] is Mammalian orthoreovirus 1. Put plainly: Antiviral activity against Reovirus-1 assessed as reduction of virus induced cytopathicity by cell based assay. In kind it is functional, organism-based. A digest of the protocol:
as §1

Series [9] relates to Human alphaherpesvirus 1. Put plainly: Antiviral activity against Herpes simplex virus 1 strain KOS assessed as reduction of virus induced cytopathicity by cell based assay. Format: functional, organism-based. Particulars: for EC50: Human alphaherpesvirus 1, KOS. A digest of the protocol:
as §2

The test system of series [10] is Human alphaherpesvirus 2. Description: Antiviral activity against Herpes simplex virus 2 strain G assessed as reduction of virus induced cytopathicity by cell based assay. In kind it is functional, organism-based. The conditions noted are these: for EC50: Human alphaherpesvirus 2, strain G. An outline of the steps: as §2
Series [11] deals with Sindbis virus. Put plainly: Antiviral activity against Sindbis virus assessed as reduction of virus induced cytopathicity by cell based assay. In kind it is functional, organism-based. An outline of the steps:
as §1

The subject of series [12] is Vaccinia virus. Put plainly: Antiviral activity against Vaccinia virus Lederle assessed as reduction of virus induced cytopathicity by cell based assay. Format: functional, organism-based. Particulars: Orthopoxvirus vaccinia. A digest of the protocol:
as §2

In series [13] the test system is Vesicular stomatitis virus. Description: Antiviral activity against Vesicular stomatitis virus assessed as reduction of virus induced cytopathicity by cell based assay. In kind it is functional, organism-based. An outline of the steps:
as §2

The subject of series [14] is Human alphaherpesvirus 1. Description: Antiviral activity against thymidine kinase-deficient acyclovir-resistant Herpes simplex virus 1 strain KOS assessed as reduction of virus induced cytopathicity by cell based assay. In kind it is functional, organism-based. The conditions noted are these: for EC50: Human alphaherpesvirus 1, KOS. An outline of the steps:
as §2

Series [15] has as its system HEL. Description: Cytotoxicity against human HEL cells after 3 days by coulter counter. Format: cell-based. Particulars: 72 h. A digest of the protocol: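 HEL cells seeded at 5 × 10^3 cells/well and allowed to proliferate for 24 h, then exposed to a range of compound concentrations for 3 days at 37 °C. Cells counted with a Coulter counter.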
Series [16] has as its system Human alphaherpesvirus 3. Description: Antiviral activity against Varicella-zoster virus strain OKA expressing thymidine kinase assessed as reduction of virus induced cytopathicity by cell based assay. Format: functional. The conditions noted are these: for EC50: Human alphaherpesvirus 3, strain Oka vaccine; for Activity: strain Oka vaccine. A digest of the protocol: as §2

For series [17], the system named is Human alphaherpesvirus 3. Description: Antiviral activity against thymidine kinase-deficient Varicella-zoster virus YS/R assessed as reduction of virus induced cytopathicity by cell based assay. In kind it is functional, organism-based.
Series [18] deals with Human betaherpesvirus 5. Description: Antiviral activity against Human cytomegalovirus strain AD169 assessed as reduction of virus induced cytopathicity by cell based assay. In kind it is functional, organism-based. An outline of the steps: as §2
Series [19] has as its system Human alphaherpesvirus 3. Put plainly: Antiviral activity against Varicella-zoster virus YS expressing thymidine kinase assessed as reduction of virus induced cytopathicity by cell based assay. Format: functional, organism-based.

Regarding `Nc1nc2c(ncn2CCOC(COCc2ccccc2)CP(=O)(O)O)c(=O)[nH]1` (stereo not given), the outcome in [1], in [4], in series [5], in series [6], in [8] and in series [11] was inactive. In addition, in [13], the result was inactive. Besides, the MCC at 72 h in series [2] is greater than 240 µM. Also, the EC50 in [3] was greater than 240 µM; in [7], 94 µM; in [9] it was greater than 240 µM; in series [10] it was greater than 240 µM; in series [12] it was greater than 240 µM; in [14], greater than 240 µM. Moreover, the EC50 in series [16] was found to be 109 µM. The compound further yielded a CC50 in [15] greater than 240 µM.

With `Nc1ncnc2c1ncn2CCOC(COCc1ccccc1)CP(=O)(O)O` (stereo not given), the result in series [1], in series [3], in series [4], in series [5], in series [17] and in series [6] was inactive. In addition, the outcome in [7], in series [8], in series [9], in series [10], in series [11] and in [12] was inactive. Further, the result in series [13], in series [14], in series [16], in [18] and in series [19] was inactive.

Consider `O=c1[nH]cnc2c1ncn2CCOC(CO)CP(=O)(O)O` (stereo not given), for which the outcome in series [1], in series [4], in [5], in series [6], in series [8] and in [11] was inactive. The outcome in [13] was inactive. In addition, the MCC at 72 h in series [2] was greater than 315 µM. Also, the concentration for a half-maximal effect (EC50) in [3] was greater than 315 µM; in series [7] it was 197 µM; in series [9] it was 208 µM; in [10], 315 µM; in [12], greater than 315 µM; in [14], greater than 315 µM. Also, in series [16], the EC50 is 88 µM. The compound also came in with a CC50 in [15] greater than 315 µM.

`O=c1[nH]cnc2c1ncn2CCOC(COCc1ccccc1)CP(=O)(O)O` (stereo not given): the result in [1], in series [3], in series [4], in series [5], in series [17] and in series [6] was inactive. In addition, the result in series [7], in series [8], in series [9], in [10], in series [11] and in series [12] was inactive. In addition, the result in series [13], in [14], in [16], in [18] and in series [19] was inactive.

For `Cc1cn(CCOC(CO)CP(=O)(O)O)c(=O)[nH]c1=O` (stereo not given), the outcome in series [1], in series [3], in [4], in series [5], in series [17] and in [6] was inactive. Moreover, the outcome in series [7], in series [8], in series [9], in [10], in [11] and in series [12] was inactive. Moreover, the outcome in [13], in [14], in series [16], in series [18] and in series [19] was inactive.

Regarding `CC(CP(=O)(O)O)OCCn1ccc(N)nc1=O` (stereo not given), the outcome in [1], in [4], in series [5], in series [6], in series [8] and in series [11] was inactive. For the same compound, the result in [13] was inactive. For the same compound, the MCC at 72 h in series [2] is greater than 361 µM. The EC50 is greater than 361 µM in series [3]; 168 µM in series [7]; greater than 361 µM in [9]; greater than 361 µM in [10]; greater than 361 µM in [12]; greater than 361 µM in [14]. For the same compound, in series [16], the EC50 came out at 130 µM. The compound also displayed a half-maximal cytotoxic concentration (CC50) in [15] of 307 µM.

For `O=c1ccn(CCOC(CO)CP(=O)(O)O)c(=O)[nH]1` (stereo not given), the outcome in series [1], in series [3], in [4], in series [5], in series [17] and in [6] was inactive. Further, the outcome in series [7], in series [8], in [9], in [10], in series [11] and in [12] was inactive. Also, the result in series [13], in series [14], in series [16], in [18] and in series [19] was inactive.

For `Cc1cn(CCOC(C)CP(=O)(O)O)c(=O)[nH]c1=O` (stereo not given), the outcome in [1], in series [4], in [5], in [6], in [8] and in series [11] was inactive. Moreover, the result in [13] was inactive. Moreover, the MCC at 72 h in series [2] is greater than 342 µM. Further, the EC50 is 248 µM in series [3]; 48 µM in series [7]; 171 µM in series [9]; 154 µM in [10]; greater than 342 µM in series [12]; greater than 342 µM in [14]. For the same compound, the EC50 in series [16] is 47 µM; in series [18] (Human betaherpesvirus 5, AD169), 188 µM. In series [15], the CC50 was greater than 342 µM.

On to `Nc1nc2c(ncn2CCOC(CO)CP(=O)(O)O)c(=O)[nH]1` (stereo not given), for which the result in series [1], in series [4], in [5], in series [6], in series [8] and in [11] was inactive. Besides, in series [13], the result was inactive. Besides, the MCC at 72 h in series [2] is greater than 300 µM. Also, the EC50 is 165 µM in series [3]; greater than 300 µM in series [7]; 156 µM in series [9]; 156 µM in series [10]; greater than 300 µM in series [12]; 261 µM in series [14]. Further, the EC50 in series [16] is greater than 300 µM. In addition, the CC50 in [15] was found to be 300 µM.

As to `Nc1nc(O)c2ncn(COC(CO)CO)c2n1` [GANCICLOVIR], the MCC at 72 h in series [2] was greater than 394 µM. For the same compound, the EC50 was 0.017 µM in series [9], 0.023 µM in [10], greater than 100 µM in series [12] and 0.12 µM in [14]. Further, the CC50 in [15] amounted to 543 µM.

As to `Nc1nc2c(ncn2COCCO)c(=O)[nH]1` [ACYCLOVIR], in [2], the MCC at 72 h was greater than 444 µM. In addition, the figures for the EC50 in series [9], in [12] and in series [14] were 0.3 µM, greater than 250 µM and 7.3 µM, respectively. In series [15], half-maximal cytotoxicity (CC50) was put at 1340 µM.
